KCNK3 block: human KCNK3 channel inhibition, primary screen; O14649; CHO-KCNK3 thallium flux, FluxOR fluorescence; active compounds read low; B-score at 10 µM; 340,000 compounds, 0.84% hits; AID 602410;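 active = B-score under library mean minus 4 SD, starting fluorescence ratio at most library mean plus 5 SD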;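 also: more negative B-score means stronger inhibition of thallium flux through KCNK3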
KCNK9 block: inhibitors of human KCNK9 two-pore domain potassium channel | HEK293 KCNK9, FluxOR thallium flux fluorescence; active compounds read low | B-score at 10 µM | 310,000 compounds, 1.2% hits | AID 488922;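 active = ratio B-score over 3 SD below the library mean, with starting fluorescence within 5 SD of its mean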;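 also: negative B-score means less thallium flux so channel inhibition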
KCC2 mod: KCC2 (human) Cl- transport modulation. KCC2 cells, thallium flux FluoZin-2 fluorescence. B-score of Tl+ flux slope (higher = more flux/activation; lower = inhibition) at 10 µM. 190,000 compounds, 2.2% hits;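 active = thallium flux slope and its plate-corrected score both differing from the plate sample mean at a set confidence after two filtering rounds, in either direction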;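 also: slope of fluorescence scaled to starting intensity during 10 to 20 s after thallium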
KCNQ1 act: potentiates or activates the human KCNQ1 potassium channel; CHO-K1 KCNQ1, thallium flux FluxOR fluorescence; active compounds read high; B-score at 10 µM; 310,000 compounds, 0.35% hits; AID 2648;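 active = fluorescence ratio B-score, a plate-corrected score, at least three library SD, with initial intensity B-score within 5 SD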
Target sequence (P51787 whole entry, looked up): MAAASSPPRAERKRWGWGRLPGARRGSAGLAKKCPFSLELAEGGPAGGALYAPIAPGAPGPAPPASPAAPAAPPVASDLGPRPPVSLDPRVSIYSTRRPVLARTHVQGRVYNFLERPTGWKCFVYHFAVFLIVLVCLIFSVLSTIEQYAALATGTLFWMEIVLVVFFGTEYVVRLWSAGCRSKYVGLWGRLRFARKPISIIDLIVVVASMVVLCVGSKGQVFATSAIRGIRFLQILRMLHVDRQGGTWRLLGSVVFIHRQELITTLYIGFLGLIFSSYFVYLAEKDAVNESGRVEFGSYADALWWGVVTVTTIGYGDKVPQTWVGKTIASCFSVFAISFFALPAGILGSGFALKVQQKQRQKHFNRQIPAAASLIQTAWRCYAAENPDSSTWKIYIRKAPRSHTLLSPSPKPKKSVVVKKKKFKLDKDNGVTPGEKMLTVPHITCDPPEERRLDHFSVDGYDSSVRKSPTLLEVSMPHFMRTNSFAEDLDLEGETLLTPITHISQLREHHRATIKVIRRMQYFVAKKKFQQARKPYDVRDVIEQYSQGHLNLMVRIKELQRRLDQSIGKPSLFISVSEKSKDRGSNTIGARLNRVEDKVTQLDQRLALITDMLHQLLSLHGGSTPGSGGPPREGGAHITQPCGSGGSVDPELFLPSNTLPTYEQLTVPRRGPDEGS
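Material: CHO-K1 cells stably expressing KCNQ1. Medium: assay buffer for compound exposure, DMSO matched across wells. Reagent: K+/Tl+ depolarizing stimulus. Compound dosing: single-concentration screen. Times: 37 °C overnight plating, 90-min dark dye load, 20-min compound pretreatment. Technique: FluxOR Tl+ flux fluorescence.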
hERG protect: compounds protecting human hERG from proarrhythmic drug block | activation (rescue from dofetilide block), less the hit threshold, % at 10 µM | CHO-hERG, FluxOR thallium flux, dofetilide IC70 present | Q12809 | AID 1511 | 310,000 compounds, 0.51% hits;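 active = activation above the mean of controls blocked by dofetilide plus 5 SD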;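 also: thallium influx through hERG after potassium depolarization seen as dye fluorescence rise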
KCNQ1 block: inhibitors of human KCNQ1 potassium channel | CHO-K1 KCNQ1, FluxOR thallium flux fluorescence; active compounds read high | B-score at 10 µM | 310,000 compounds, 1.3% hits | AID 2642;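 active = compounds whose thallium flux B-score, printed positive for inhibition, exceeds three library SD while starting fluorescence stays within three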;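 also: channel opened by potassium depolarization with thallium stimulus after 20 min compound exposure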
KCC2 sec1: confirmation of human KCC2 transport modulators | shares compounds with KCC2 mod | normalised thallium flux (F/F0 slope) at 10 µM | HEK293-KCC2, thallium flux, FluoZin2 fluorescence; active compounds read high | 3,700 compounds, 15% hits;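 active = thallium flux slope above the same plate's solvent-only control mean plus 3 SD; inconclusive = the two replicate wells disagree; inactive = no significant difference from solvent-only control wells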
KCC2 bumet counter: thallium flux persisting under bumetanide in KCC2 cells, counter-screen secondary assay; shares compounds with KCC2 mod; HEK293-KCC2 + bumetanide/ouabain, thallium flux FluoZin2; active compounds read high; normalized thallium flux at 10 µM; 3,700 compounds, 49% hits; AID 1714;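 active = thallium entry rate above the same plate's blocked-transporter control wells by more than 3 SD; inconclusive = the two repeat wells disagree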;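 also: raw slope of fluorescence over initial fluorescence between 10 and 20 s after thallium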
KCC2 sec2: KCC2 (human) modulation, second secondary assay. shares compounds with KCC2 mod. HEK293-KCC2, thallium flux FluoZin2 fluorescence; actives lie on both sides; F/F0 rise rate, 10–20 s post-thallium. normalized thallium flux at 10 µM. 3,700 compounds, 23% hits;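 active = thallium flux slope more than 3 SD above or below the plate's solvent-only control mean, mostly below; inconclusive = the two repeat wells disagreed; inactive = no significant shift from solvent-only controls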
HEK counter1: acts in parental HEK cells, KCC2 counter-screen; shares compounds with KCC2 mod; HEK293 parental cells, thallium flux FluoZin2, ouabain; baseline-ratio fluorescence slope, 10–20 s after thallium; thallium flux rate (normalised fluorescence) at 10 µM; 3,700 compounds, 46% hits;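 active = thallium flux rate significantly above the same plate's solvent-only control wells, beyond their mean plus 3 SD; inconclusive = the two replicate wells gave conflicting results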
KCC2 retest ouab: modulates human KCC2 on retest with ouabain; HEK293-KCC2, thallium flux FluoZin2 fluorescence; bidirectional: low = inhibitor, high = activator; shares compounds with KCC2 mod; 3,700 compounds, 48% hits; raw Tl+ flux slope (below DMSO = inhibition, above = activation) at 10 µM;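 active = thallium flux slope beyond 3 SD from same-plate DMSO control mean in most replicates, usually higher, sometimes lower; inconclusive = repeat tests gave conflicting results; inactive = no significant difference from controls in most replicates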;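 also: slope of initial-normalized fluorescence between seconds 10 and 20 after thallium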
HEK293 Tl flux2: counter-screen for KCC2 modulators: effect in parental HEK293 cells; shares compounds with KCC2 mod; thallium flux FluoZin-2 fluorescence slope; thallium flux slope at 10 µM; 3,700 compounds, 33% hits; AID 1718;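 active = thallium flux slope above the same plate's solvent-control mean plus 3 SD in both duplicate wells; inconclusive = duplicate wells that disagreed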;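 also: run without ouabain in cells lacking the KCC2 cotransporter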
Large screens that a line does not name were inactive (follow-up assays come after a bar, where shown). Most compounds without a hit are left out; they make up all but 4.1% or so of the library.

Cc1ccc(C(=O)Nc2nc(=O)n(C(=O)c3ccccc3Cl)s2)cc1	KCC2 mod -7.2 (no result: KCNK9 block, KCNQ1 act, hERG protect, KCNQ1 block) | KCC2 sec1 inactive | KCC2 bumet counter inconclusive | KCC2 sec2 0.024 | HEK counter1 inactive | KCC2 retest ouab 0.012 | HEK293 Tl flux2 inactive
O=C(NC(=S)Nc1ccccc1)c1cncc(C#Cc2ccccc2)c1	KCC2 mod 24, hERG protect 5.8 | KCC2 sec1 inconclusive | KCC2 bumet counter 0.023 | KCC2 sec2 inactive | HEK counter1 0.01 | KCC2 retest ouab 0.039 | HEK293 Tl flux2 inconclusive
C[C@H]1CC[C@H]2C(=O)N3[C@H](c4cccc(N5CCCC5=O)c4)[C@@H](C)CC[C@H]3C(=O)N2[C@@H]1c1cccc(N2CCCC2=O)c1	KCC2 mod 4.9 (no result: KCNK3 block) | KCC2 sec1 inactive | KCC2 bumet counter inactive | KCC2 sec2 inconclusive | HEK counter1 inactive | KCC2 retest ouab inactive | HEK293 Tl flux2 inactive
COc1ccccc1NC(=O)C(C)N(C)CC(=O)Nc1cccc2ccccc12 (stereo not drawn)	none (no result: KCNK9 block, KCC2 mod, KCNQ1 act, hERG protect, KCNQ1 block)
CCc1ccc(CNC(=O)C2CC(=O)N(C3CCCC3)C2)cc1 (stereo not drawn)	none (no result: KCC2 mod)
O=C(Nc1ccccc1NC(=O)c1csnn1)c1csnn1	none
O=C(NNC(=O)c1oc2ccccc2c1-n1cccc1)c1ccco1	none (no result: KCC2 mod) | KCC2 sec1 inactive | KCC2 bumet counter 0.024 | KCC2 sec2 0.04 | HEK counter1 0.019 | KCC2 retest ouab 0.03 | HEK293 Tl flux2 0.019
Cc1ccc(C(=O)NCC(=O)NC23CC4CC(CC(C4)C2)C3)cc1	none (no result: KCC2 mod)
c1ccc(-c2csc3ncnc(N4CCOCC4)c23)cc1	none
O=C(NC1CCCN(Cc2ccc(Cl)cc2)C1)c1ccoc1 (stereo not drawn)	none (no result: KCC2 mod)
O=C1C2Sc3[nH]c(=O)sc3C(c3ccccc3)C2C(=O)N1c1ccccc1 (stereo not drawn)	KCC2 mod -12 | KCC2 sec1 inconclusive | KCC2 bumet counter inactive | KCC2 sec2 0.017 | HEK counter1 inactive | KCC2 retest ouab inconclusive | HEK293 Tl flux2 inactive
Cn1nnc(NCc2cc(Br)ccc2OCc2ccccc2F)n1	KCC2 mod -4.13 | KCC2 sec1 inactive | KCC2 bumet counter 0.00308 | KCC2 sec2 0.0244 | HEK counter1 0.00602 | KCC2 retest ouab 0.0135 | HEK293 Tl flux2 inactive
c1ccc2oc(-c3csc(N4CCOCC4)n3)cc2c1	none
CCC1=NN2C(=N)/C(=C\c3cccn3-c3ccc(Br)cc3)C(=O)N=C2S1	KCC2 mod 11 | KCC2 sec1 inactive | KCC2 bumet counter 0.022 | KCC2 sec2 inactive | HEK counter1 0.019 | KCC2 retest ouab 0.025 | HEK293 Tl flux2 0.014
C=CCN1c2ccccc2[C@]23C[C@@H](C(=O)OC)N(C(=O)OCC)C2=NC(C(=O)OC)=C(C(=O)OC)[C@H]13	none (no result: KCC2 mod)
C[C@@H](C[C@@H](O)[C@H](O)C(C)(C)O)[C@@H]1CC[C@]2(C)C3=CC[C@H]4C(C)(C)C(=O)CC[C@]4(C)[C@H]3CC[C@@]12C	KCC2 mod 4.77 | KCC2 sec1 inactive | KCC2 bumet counter 0.0307 | KCC2 sec2 inactive | HEK counter1 inactive | KCC2 retest ouab inconclusive | HEK293 Tl flux2 inactive
CCC1=NN2C(=N)/C(=C\c3cccn3-c3ccc(C)cc3C)C(=O)N=C2S1	KCC2 mod 8.6 | KCC2 sec1 inactive | KCC2 bumet counter 0.055 | KCC2 sec2 inactive | HEK counter1 0.02 | KCC2 retest ouab 0.04 | HEK293 Tl flux2 inconclusive
O=C(CN(Cc1ccccc1)S(=O)(=O)c1ccc2c(c1)OCCO2)Nc1ccc2c(c1)OCCO2	none (no result: KCC2 mod) | KCC2 sec1 inactive | KCC2 bumet counter inactive | KCC2 sec2 0.025 | HEK counter1 0.0062 | KCC2 retest ouab inconclusive | HEK293 Tl flux2 inactive
CCOC(=O)c1ccc(OCCOc2cccc(C)c2)cc1	none (no result: KCC2 mod)
Fc1ccccc1COc1ccc(Br)cc1CNCC1CCCO1 (stereo not drawn)	none
CCCCN1C(=O)C(=O)N(CC(=O)c2cc(C)n(-c3cc(C)on3)c2C)C1=O	none (no result: KCNK9 block, KCC2 mod, KCNQ1 act, hERG protect, KCNQ1 block)
CCC(=O)Nc1cccc(-c2ccc(N3CCCCC3)nn2)c1	none (no result: KCC2 mod)
COc1ccc(N2CCN(C(=O)COC(=O)c3ccco3)CC2)cc1	none (no result: KCC2 mod)
COc1cc(C(C)=NNC(=O)c2ccncc2)ccc1O	none (no result: KCNK9 block, KCC2 mod, KCNQ1 act, hERG protect, KCNQ1 block)
C=CCn1c(SCC(N)=O)nc2scc(-c3ccc(C)o3)c2c1=O	KCC2 mod 37 | KCC2 sec1 inactive | KCC2 bumet counter 0.028 | KCC2 sec2 0.047 | HEK counter1 0.037 | KCC2 retest ouab 0.042 | HEK293 Tl flux2 0.035
CCc1cc(C(=O)O)c(NC(=O)C(c2ccccc2)c2ccccc2)s1	KCC2 mod -4.3 | KCC2 sec1 inactive | KCC2 bumet counter 0.0055 | KCC2 sec2 inactive | HEK counter1 inactive | KCC2 retest ouab inactive | HEK293 Tl flux2 inactive
CC(C)C[C@H](NC(=O)C1CCN(S(=O)(=O)c2ccccc2)CC1)C(=O)NCc1ccncc1	none (no result: KCC2 mod)
O=C(NCCc1ccc(Cl)cc1)c1ccc(Br)s1	none (no result: KCC2 mod)
